{
  "source": "ChEMBL document CHEMBL2046280",
  "about": "“Discovery of the novel potent and selective FLT3 inhibitor 1-{5-[7-(3- morpholinopropoxy)quinazolin-4-ylthio]-[1,3,4]thiadiazol-2-yl}-3-p-tolylurea and its anti-acute myeloid leukemia (AML) activities in vitro and in vivo” (J Med Chem, 2012)",
  "key": {"[1]": {"target": "Mast/stem cell growth factor receptor Kit (Homo sapiens, UniProt P10721)", "test": "Inhibition of human c-kit"}, "Mus musculus [2]": {"tested_on": "Mus musculus", "test": "Toxicity in NOD-SCID mouse bearing human MV4-11 cells assessed as signs of toxicity at 20 to 100 mg/kg, ip administered qd for 21 days", "type": "organism-based", "parameters": "dose 20-100 mg/kg, route intraperitoneal", "conditions": "in vivo, 504 h", "procedure,_shortened": "(§1)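 Female NOD-SCID mice (6−7 weeks old) received s.c. hind-flank injections of MV4-11 cells (100 μL of a 1 × 10⁸/mL suspension in serum-free medium). At 300−500 mm³, the mice were randomized into 4 groups of 6. They were dosed ip once daily for 21 days with 20, 40 or 100 mg/kg/d or vehicle (25% PEG400 plus 5% DMSO, 5 mL/kg). Body weight and signs of toxicity were followed throughout.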"}, "[3]": {"target": "Macrophage colony-stimulating factor 1 receptor (Homo sapiens, UniProt P07333)", "sequence (P07333 whole entry)": "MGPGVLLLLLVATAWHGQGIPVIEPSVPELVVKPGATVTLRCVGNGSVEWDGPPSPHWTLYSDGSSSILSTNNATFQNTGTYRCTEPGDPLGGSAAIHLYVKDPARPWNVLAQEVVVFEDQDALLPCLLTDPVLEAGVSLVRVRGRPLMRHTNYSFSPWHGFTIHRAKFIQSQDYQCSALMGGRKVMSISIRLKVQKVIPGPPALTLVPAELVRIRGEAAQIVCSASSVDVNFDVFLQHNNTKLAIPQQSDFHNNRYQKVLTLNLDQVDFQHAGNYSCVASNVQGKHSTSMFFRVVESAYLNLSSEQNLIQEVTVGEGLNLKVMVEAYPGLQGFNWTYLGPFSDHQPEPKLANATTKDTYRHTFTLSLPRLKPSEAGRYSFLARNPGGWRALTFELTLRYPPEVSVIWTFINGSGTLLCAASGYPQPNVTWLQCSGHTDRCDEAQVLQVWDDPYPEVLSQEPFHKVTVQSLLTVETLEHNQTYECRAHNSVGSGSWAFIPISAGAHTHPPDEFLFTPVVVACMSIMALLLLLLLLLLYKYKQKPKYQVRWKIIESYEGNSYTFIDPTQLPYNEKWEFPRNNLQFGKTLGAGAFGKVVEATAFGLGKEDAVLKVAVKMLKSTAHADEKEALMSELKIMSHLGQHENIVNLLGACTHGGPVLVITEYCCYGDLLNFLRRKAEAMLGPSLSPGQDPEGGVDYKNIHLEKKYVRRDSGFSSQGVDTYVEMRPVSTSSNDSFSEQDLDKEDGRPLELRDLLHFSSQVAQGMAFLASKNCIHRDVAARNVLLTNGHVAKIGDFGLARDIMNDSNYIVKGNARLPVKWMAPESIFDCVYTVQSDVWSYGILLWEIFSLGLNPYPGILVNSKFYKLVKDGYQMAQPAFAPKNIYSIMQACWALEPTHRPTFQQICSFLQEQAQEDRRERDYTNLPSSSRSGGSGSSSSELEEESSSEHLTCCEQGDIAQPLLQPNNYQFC", "test": "Inhibition of human FMS"}, "[4]": {"target": "T1, Receptor-type tyrosine-protein kinase FLT3 (Homo sapiens, UniProt P36888)", "T1 sequence (P36888 whole entry)": "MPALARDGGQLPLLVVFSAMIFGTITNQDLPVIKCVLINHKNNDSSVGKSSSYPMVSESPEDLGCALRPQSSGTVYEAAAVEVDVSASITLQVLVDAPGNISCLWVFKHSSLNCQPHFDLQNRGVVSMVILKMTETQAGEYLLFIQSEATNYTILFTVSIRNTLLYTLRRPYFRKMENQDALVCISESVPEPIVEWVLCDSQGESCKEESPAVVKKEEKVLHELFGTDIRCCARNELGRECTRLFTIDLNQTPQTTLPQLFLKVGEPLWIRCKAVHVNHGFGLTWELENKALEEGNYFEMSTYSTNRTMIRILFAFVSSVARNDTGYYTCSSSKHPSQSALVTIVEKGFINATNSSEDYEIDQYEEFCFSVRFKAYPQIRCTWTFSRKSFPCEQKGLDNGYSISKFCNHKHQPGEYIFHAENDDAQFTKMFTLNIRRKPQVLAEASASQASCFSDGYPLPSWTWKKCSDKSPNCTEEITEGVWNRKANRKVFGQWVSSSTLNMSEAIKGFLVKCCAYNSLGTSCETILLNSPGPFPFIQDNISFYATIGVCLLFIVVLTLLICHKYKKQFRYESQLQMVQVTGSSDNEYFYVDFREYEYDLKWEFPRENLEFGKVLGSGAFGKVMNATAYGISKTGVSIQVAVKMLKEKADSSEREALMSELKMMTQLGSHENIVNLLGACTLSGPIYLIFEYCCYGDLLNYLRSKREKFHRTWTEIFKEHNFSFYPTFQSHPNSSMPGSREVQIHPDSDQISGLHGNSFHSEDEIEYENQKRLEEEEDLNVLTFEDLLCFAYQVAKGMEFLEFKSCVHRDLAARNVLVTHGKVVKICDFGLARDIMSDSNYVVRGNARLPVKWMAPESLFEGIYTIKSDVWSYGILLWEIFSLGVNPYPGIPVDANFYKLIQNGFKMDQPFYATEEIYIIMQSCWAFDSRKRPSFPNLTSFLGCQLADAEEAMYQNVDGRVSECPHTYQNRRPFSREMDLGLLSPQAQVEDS", "test": "Inhibition of human FLT3", "procedure,_shortened": "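Human FLT3 kinase assayed across a dose−response series at 200 μM ATP.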"}, "HeLa": {"tested_on": "HeLa", "test": "Cytotoxicity against human HeLa cells after 72 hrs by MTT assay"}, "NCI-H2228": {"tested_on": "NCI-H2228", "test": "Cytotoxicity against human NCI-H2228 cells after 72 hrs by MTT assay", "conditions": "NCI-H2228, 72 h"}, "Aurora kinase A": {"target": "Aurora kinase A (Homo sapiens, UniProt O14965)", "test": "Inhibition of human Aurora A"}, "MV4-11 [5]": {"tested_on": "MV4-11", "test": "Cytotoxicity against FLT3-dependent human MV4-11 cells after 72 hrs by MTT assay", "type": "functional, cell-based", "conditions": "MV4-11, 72 h", "procedure,_shortened": "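Leukemia cells at 1−4 × 10⁴ per well were exposed to increasing inhibitor concentrations for 72 h at 37 °C. MTT was then added for 2−4 h, and cells were lysed with 20% acidified SDS. OD read at 570 nm. Viability relative to 0.1% DMSO controls; triplicate. MV4-11 grown in IMDM, others in RPMI 1640 or DMEM with 10% FBS.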"}, "DU-145": {"tested_on": "DU-145", "test": "Cytotoxicity against human DU145 cells after 72 hrs by MTT assay", "conditions": "DU-145, 72 h"}, "[6]": {"target": "Vascular endothelial growth factor receptor 1 (Homo sapiens, UniProt P17948)", "test": "Inhibition of human FLT1"}, "[7]": {"target": "Hepatocyte growth factor receptor (Homo sapiens, UniProt P08581)", "sequence (P08581 whole entry)": "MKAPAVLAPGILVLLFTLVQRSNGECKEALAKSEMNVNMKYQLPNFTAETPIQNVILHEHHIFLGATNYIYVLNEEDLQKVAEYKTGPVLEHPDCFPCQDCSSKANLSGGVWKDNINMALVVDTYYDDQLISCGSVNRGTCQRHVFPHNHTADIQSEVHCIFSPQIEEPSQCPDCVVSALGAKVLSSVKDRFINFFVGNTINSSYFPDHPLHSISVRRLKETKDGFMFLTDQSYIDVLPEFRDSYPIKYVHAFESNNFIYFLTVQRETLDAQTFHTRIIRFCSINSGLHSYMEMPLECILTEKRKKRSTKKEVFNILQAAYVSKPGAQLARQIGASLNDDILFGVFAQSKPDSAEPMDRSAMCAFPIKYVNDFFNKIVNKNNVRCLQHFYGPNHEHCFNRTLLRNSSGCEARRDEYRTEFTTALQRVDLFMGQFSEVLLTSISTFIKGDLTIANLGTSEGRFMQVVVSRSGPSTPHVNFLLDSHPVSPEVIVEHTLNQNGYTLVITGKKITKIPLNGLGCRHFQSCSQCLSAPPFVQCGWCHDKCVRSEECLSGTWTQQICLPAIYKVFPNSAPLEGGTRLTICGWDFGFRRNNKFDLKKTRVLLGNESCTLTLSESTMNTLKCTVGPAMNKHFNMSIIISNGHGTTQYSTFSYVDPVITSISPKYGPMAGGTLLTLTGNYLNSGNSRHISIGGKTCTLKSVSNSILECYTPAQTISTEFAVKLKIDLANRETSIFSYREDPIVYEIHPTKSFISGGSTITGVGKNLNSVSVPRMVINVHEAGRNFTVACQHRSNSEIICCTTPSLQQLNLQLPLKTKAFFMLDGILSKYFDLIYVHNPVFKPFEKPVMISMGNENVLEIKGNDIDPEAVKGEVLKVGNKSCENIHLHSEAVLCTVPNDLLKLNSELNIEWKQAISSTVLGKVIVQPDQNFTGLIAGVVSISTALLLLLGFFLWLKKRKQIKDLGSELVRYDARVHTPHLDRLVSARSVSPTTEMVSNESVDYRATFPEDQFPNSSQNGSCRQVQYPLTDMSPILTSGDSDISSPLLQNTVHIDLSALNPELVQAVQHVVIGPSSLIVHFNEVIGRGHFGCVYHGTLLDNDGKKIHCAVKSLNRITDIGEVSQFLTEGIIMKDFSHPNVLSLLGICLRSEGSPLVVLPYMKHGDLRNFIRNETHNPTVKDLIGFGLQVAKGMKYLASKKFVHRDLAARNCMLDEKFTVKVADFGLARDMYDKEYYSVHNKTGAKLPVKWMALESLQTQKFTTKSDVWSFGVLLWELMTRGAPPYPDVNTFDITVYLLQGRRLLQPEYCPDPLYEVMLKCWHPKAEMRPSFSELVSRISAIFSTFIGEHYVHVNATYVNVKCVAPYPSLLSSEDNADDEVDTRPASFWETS", "test": "Inhibition of human Met"}, "MV4-11 [8]": {"tested_on": "MV4-11", "test": "Downregulation of STAT5 protein expression in human MV4-11 cells at 10 to 300 nM after 5 hrs by Western blot analysis", "type": "functional, cell-based"}, "[9]": {"target": "Platelet-derived growth factor receptor alpha (Homo sapiens, UniProt P16234)", "sequence (P16234 whole entry)": "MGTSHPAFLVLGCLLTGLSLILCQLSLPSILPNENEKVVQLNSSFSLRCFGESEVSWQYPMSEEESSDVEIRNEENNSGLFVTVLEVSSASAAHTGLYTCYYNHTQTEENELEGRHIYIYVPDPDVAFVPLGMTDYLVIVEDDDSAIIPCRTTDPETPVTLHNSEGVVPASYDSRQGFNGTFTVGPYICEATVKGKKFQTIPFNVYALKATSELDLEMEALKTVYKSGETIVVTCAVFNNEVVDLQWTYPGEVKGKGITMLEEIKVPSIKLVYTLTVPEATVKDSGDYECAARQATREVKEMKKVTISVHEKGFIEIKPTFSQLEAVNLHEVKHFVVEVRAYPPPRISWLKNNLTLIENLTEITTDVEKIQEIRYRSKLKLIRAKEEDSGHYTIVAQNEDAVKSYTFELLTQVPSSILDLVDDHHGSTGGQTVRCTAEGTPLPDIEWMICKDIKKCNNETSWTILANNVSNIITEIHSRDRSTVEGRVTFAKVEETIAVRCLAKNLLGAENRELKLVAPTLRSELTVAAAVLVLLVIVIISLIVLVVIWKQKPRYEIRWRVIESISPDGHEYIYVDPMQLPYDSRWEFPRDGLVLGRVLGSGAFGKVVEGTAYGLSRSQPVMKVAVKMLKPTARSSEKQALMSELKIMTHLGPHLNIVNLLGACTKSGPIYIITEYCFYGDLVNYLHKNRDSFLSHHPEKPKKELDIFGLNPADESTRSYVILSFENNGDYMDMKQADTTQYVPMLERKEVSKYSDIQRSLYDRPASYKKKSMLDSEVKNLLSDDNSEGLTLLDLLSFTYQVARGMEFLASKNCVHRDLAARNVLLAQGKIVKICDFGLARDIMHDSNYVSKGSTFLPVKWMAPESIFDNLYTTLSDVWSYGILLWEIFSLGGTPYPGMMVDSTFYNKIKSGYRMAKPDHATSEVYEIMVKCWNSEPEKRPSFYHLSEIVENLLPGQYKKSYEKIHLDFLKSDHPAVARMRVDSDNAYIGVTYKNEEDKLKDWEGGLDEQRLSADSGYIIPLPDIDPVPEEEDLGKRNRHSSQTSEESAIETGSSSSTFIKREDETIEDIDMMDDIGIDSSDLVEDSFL", "test": "Inhibition of human PDGFRalpha"}, "[10]": {"test": "Cmax in Sprague-Dawley rat at 40 mg/kg, ip", "type": "ADME, organism-based", "parameters": "dose 40 mg/kg, route intraperitoneal", "conditions": "in vivo", "procedure,_shortened": "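Male Sprague−Dawley rats (200−250 g), n = 3, fasted overnight, with a femoral-vein catheter for blood sampling. Single 40 mg/kg ip dose; plasma drug levels measured by LC-MS/MS.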"}, "HCT-116": {"tested_on": "HCT-116", "test": "Cytotoxicity against FLT3-independent human HCT116 cells after 72 hrs by MTT assay", "type": "functional, cell-based", "conditions": "HCT-116, 72 h", "procedure,_shortened": "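Adherent lines at 2−5 × 10³ cells/well were allowed to settle 24 h, then the medium was replaced with serial inhibitor dilutions for 72 h. MTT was added for 2−4 h, followed by dissolution in 100% DMSO. OD read at 570 nm. Viability relative to 0.1% DMSO controls; triplicate. Grown in RPMI 1640 or DMEM with 10% FBS, 5% CO₂, 37 °C.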"}, "MV4-11 [11]": {"tested_on": "MV4-11", "test": "Antitumor activity against human MV4-11 cells xenografted in NOD-SCID mouse assessed as tumor mitotic index at 20 mg/kg, ip administered qd for 21 days measured after 2 to 3 days of last dose by Ki67 staining-based immunohistochemical analysis", "type": "functional, organism-based", "parameters": "dose 20 mg/kg", "procedure,_shortened": "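NOD-SCID mice bearing MV4-11 tumours received 20 mg/kg/d ip and were sacrificed at set times after dosing. Tumours were formalin-fixed and paraffin-embedded, and 4−8 μm sections were cut. Proliferation by Ki67 immunostaining, apoptosis by TUNEL staining, tissue by hematoxylin staining; light-microscope imaging.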"}, "Jurkat": {"tested_on": "Jurkat", "test": "Cytotoxicity against human Jurkat cells after 72 hrs by MTT assay"}, "[12]": {"target": "Tyrosine-protein kinase Lck (Homo sapiens, UniProt P06239)", "test": "Inhibition of human Lck"}, "[13]": {"target": "Vascular endothelial growth factor receptor 2 (Homo sapiens, UniProt P35968)", "sequence (P35968 whole entry)": "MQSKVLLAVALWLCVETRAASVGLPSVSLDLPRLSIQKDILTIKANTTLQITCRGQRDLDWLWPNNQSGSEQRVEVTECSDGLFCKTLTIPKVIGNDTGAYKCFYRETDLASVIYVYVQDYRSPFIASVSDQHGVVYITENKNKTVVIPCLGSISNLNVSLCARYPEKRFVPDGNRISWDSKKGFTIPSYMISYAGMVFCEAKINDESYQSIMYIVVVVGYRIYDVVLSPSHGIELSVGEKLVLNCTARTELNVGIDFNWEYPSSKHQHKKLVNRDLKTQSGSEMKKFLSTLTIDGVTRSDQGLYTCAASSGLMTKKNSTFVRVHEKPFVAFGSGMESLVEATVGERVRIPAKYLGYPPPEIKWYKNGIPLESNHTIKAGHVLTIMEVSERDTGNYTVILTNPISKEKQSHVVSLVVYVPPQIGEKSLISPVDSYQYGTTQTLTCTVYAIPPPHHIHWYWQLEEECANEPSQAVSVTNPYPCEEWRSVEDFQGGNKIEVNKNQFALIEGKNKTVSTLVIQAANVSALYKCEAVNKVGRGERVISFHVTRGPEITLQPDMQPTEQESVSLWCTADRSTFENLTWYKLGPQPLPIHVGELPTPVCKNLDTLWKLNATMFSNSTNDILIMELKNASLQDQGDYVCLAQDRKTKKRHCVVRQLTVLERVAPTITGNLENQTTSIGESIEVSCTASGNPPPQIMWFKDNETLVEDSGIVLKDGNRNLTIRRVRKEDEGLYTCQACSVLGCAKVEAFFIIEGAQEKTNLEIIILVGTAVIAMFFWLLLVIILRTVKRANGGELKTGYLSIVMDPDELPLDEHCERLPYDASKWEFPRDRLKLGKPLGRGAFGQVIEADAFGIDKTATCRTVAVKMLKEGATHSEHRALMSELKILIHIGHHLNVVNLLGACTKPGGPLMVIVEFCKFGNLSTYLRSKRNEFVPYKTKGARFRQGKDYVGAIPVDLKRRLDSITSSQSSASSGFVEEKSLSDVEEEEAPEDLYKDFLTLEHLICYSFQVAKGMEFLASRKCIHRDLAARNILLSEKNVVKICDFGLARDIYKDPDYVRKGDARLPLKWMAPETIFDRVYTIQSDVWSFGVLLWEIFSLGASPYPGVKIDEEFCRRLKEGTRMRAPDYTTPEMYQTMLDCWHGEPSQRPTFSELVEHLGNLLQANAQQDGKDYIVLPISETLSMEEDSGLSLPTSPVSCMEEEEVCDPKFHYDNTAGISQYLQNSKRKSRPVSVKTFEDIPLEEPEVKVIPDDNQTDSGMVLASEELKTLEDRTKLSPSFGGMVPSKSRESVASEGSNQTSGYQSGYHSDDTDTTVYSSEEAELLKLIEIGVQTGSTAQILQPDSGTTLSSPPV", "test": "Inhibition of human KDR"}, "LoVo": {"tested_on": "LoVo", "test": "Cytotoxicity against human LoVo cells after 72 hrs by MTT assay"}, "Ramos": {"tested_on": "Ramos", "test": "Cytotoxicity against human Ramos cells after 72 hrs by MTT assay"}, "Mus musculus [14]": {"tested_on": "Mus musculus", "test": "Toxicity in NOD-SCID mouse bearing human MV4-11 cells assessed as change in body weight at 20 to 100 mg/kg, ip administered qd for 21 days", "type": "organism-based", "parameters": "dose 20-100 mg/kg, route intraperitoneal", "conditions": "in vivo, 504 h", "procedure,_shortened": "as §1"}, "K562": {"tested_on": "K562", "test": "Cytotoxicity against human K562 cells after 72 hrs by MTT assay", "conditions": "K562, 72 h"}, "[15]": {"test": "Cytotoxicity against human SK cells after 72 hrs by MTT assay"}},
  "note": "Calls of active or inactive are those of the source. No cut-off for these calls is given here.",
  "data": [
    {"smiles": "Cc1ccc(NC(=O)Nc2nnc(Sc3ncnc4cc(OCCCN5CCOCC5)ccc34)s2)cc1", "values": [
      {"measurement": "IC50", "setting": "[1]", "result": 6.8, "unit": "µM"},
      {"measurement": "Activity", "setting": "Mus musculus [2]", "result": "Non-toxic"},
      {"measurement": "IC50", "setting": "[3]", "result": 2800, "unit": "nM"},
      {"measurement": "IC50", "setting": "[4]", "result": 10, "unit": "nM"},
      {"measurement": "IC50", "setting": "HeLa", "result": "> 20", "unit": "µM"},
      {"measurement": "IC50", "setting": "NCI-H2228", "result": "> 20", "unit": "µM"},
      {"measurement": "IC50", "setting": "Aurora kinase A", "result": 1500, "unit": "nM"},
      {"measurement": "IC50", "setting": "MV4-11 [5]", "result": 6, "unit": "nM"},
      {"measurement": "IC50", "setting": "DU-145", "result": 18.6, "unit": "µM"},
      {"measurement": "IC50", "setting": "[6]", "result": "> 1000", "unit": "nM"},
      {"measurement": "IC50", "setting": "[7]", "result": "> 10", "unit": "µM"},
      {"measurement": "Activity", "setting": "MV4-11 [8]", "result": "inactive"},
      {"measurement": "IC50", "setting": "[9]", "result": "> 10", "unit": "µM"},
      {"measurement": "Cmax", "setting": "[10]", "result": 5310, "unit": "ng/mL"},
      {"measurement": "IC50", "setting": "HCT-116", "result": "> 10", "unit": "µM"},
      {"measurement": "Activity", "setting": "MV4-11 [11]", "result": "Active"},
      {"measurement": "IC50", "setting": "Jurkat", "result": 3.05, "unit": "µM"},
      {"measurement": "IC50", "setting": "[12]", "result": "> 10", "unit": "µM"},
      {"measurement": "IC50", "setting": "[13]", "result": "> 10", "unit": "µM"},
      {"measurement": "IC50", "setting": "LoVo", "result": "> 20", "unit": "µM"},
      {"measurement": "IC50", "setting": "Ramos", "result": 6.25, "unit": "µM"},
      {"measurement": "Activity", "setting": "Mus musculus [14]", "result": "Non-toxic"},
      {"measurement": "IC50", "setting": "K562", "result": 12.7, "unit": "µM"},
      {"measurement": "IC50", "setting": "[15]", "result": "> 20", "unit": "µM"}
    ]}
  ]
}
